From ChEMBL document CHEMBL5576109, “Hydantoin derivative dimers as broad-spectrum antimicrobial agents against ESKAPE pathogens with enhanced killing rate and stability” (RSC Med Chem, 2024)
≈ marks a conversion by molar mass, not a printed value. Calls of active or inactive are those of the source. The calls are words filed in the database; no cut-off is given here.

What was measured:
Bacillus subtilis = test: Antibacterial activity against Bacillus subtilis ATCC 6633 assessed as reduction bacterial growth after 16 hrs by TECAN SPARK microplate reader analysis; type: functional
How it was run: (§1)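 Single colony grown overnight in 4 mL TSB at 37 °C, diluted 100-fold and grown to mid-log phase. Compounds 2-fold serially diluted in TSB and mixed 1:1 with bacteria in TSB (1 × 10^6 CFU/mL). Incubated 16 h at 37 °C, then A600 read. MIC taken as the lowest concentration giving complete growth inhibition.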

Pseudomonas aeruginosa = test: Antibacterial activity against Pseudomonas aeruginosa CMCC 10104 assessed as reduction bacterial growth after 16 hrs by TECAN SPARK microplate reader analysis; type: functional; how it was run: as §1
Escherichia coli [1] = test: Bactericidal activity against Escherichia coli ATCC 25922 assessed as reduction in colony forming units incubated for 15 to 120 mins by time-kill kinetics assay; type: functional, organism-based; details: time 15-120 min
How it was run: (§2)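 Bacteria grown at 37 °C to mid-log phase and diluted to 1 × 10^6 CFU/mL. […] Mixtures diluted 10^2–10^4-fold and plated on TSB agar; colonies counted after 20 h at 37 °C.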

Escherichia coli [2] = test: Bactericidal activity against Escherichia coli ATCC 25922 assessed as inhibition of bacterial growth at 1 to 4 times of MIC measured within 1 hr mins by time-kill kinetics assay relative to control; type: functional; how it was run: as §2
Escherichia coli [3] = test: Bactericidal activity against Escherichia coli ATCC 25922 assessed as reduction in colony forming units at 4 times of MIC measured after 60 mins by time-kill kinetics assay; type: functional, organism-based; how it was run: as §2
Escherichia coli [4] = test: Antibacterial activity against Escherichia coli ATCC 25922 assessed as inhibition of bacterial growth by measuring fold increase in MIC measured after 16 to 18 hrs in presence of KCl by TECAN SPARK microplate reader analysis; type: functional; details: time 16-18 hrs
How it was run: (§3)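 Salt/serum stability. Exponential-phase bacteria incubated 16–18 h with compound in medium supplemented with 10 mM NaCl, 10 mM KCl, 10 mM MgCl2, 10% DMEM or 10% FBS. Stability judged from the change in MIC.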

Escherichia coli [5] = test: Antibacterial activity against Escherichia coli ATCC 25922 assessed as inhibition of bacterial growth by measuring fold increase in MIC measured after 16 to 18 hrs in presence of MgCl2 by TECAN SPARK microplate reader analysis; type: functional; details: time 16-18 hrs; how it was run: as §3
Staphylococcus aureus = test: Induction of morphological changes in Staphylococcus aureus ATCC 29213 assessed as cellular inclusion leakage at 8 time of MIC for 6 hrs by scanning electron microscopy; type: functional, organism-based
How it was run: (§4)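 Mid-log cells exposed to compound for 6 h at 37 °C alongside untreated controls. Cells pelleted (3000 rpm, 15 min), washed four times in PBS, and fixed with 2.5% glutaraldehyde. Dehydrated through graded ethanol, critical-point dried and gold-coated, then imaged by SEM.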

Escherichia coli [6] = test: Induction of morphological changes in Escherichia coli ATCC 25922 assessed as cell shrinkage at 8 time of MIC for 6 hrs by scanning electron microscopy; type: functional, organism-based; how it was run: as §4
Escherichia coli [7] = test: Induction of morphological changes in Escherichia coli ATCC 25922 assessed as cell collapse at 8 time of MIC for 6 hrs by scanning electron microscopy; type: functional, organism-based; how it was run: as §4
Escherichia coli [8] = test: Induction of morphological changes in Escherichia coli ATCC 25922 assessed as cellular inclusion leakage at 8 time of MIC for 6 hrs by scanning electron microscopy; type: functional, organism-based; how it was run: as §4

## CCCCCCN1C(=O)[C@H](CCCCNC(=N)N)N(Cc2ccc(-c3ccc(CN4C(=O)N(CCCCCC)C(=O)[C@@H]4CCCCNC(=N)N)cc3)cc2)C1=O
Bacillus subtilis
  MIC: 1.95 µg/mL (≈ 2.52 µM)
Pseudomonas aeruginosa
  MIC: 15.6 µg/mL (≈ 20.2 µM)
Escherichia coli [1]
  Activity: Dose-Dependent Effect
Escherichia coli [2]
  inhibition (INH): 100%
Escherichia coli [3]
  Activity: Active
Escherichia coli [4]
  fold change (FC): 1
Escherichia coli [5]
  fold change (FC): 1
Staphylococcus aureus
  Activity: Active
Escherichia coli [6]
  Activity: Active
Escherichia coli [7]
  Activity: Active
Escherichia coli [8]
  Activity: Active
